For test [1], the target named is T1, Prostaglandin E2 receptor EP1 subtype (Homo sapiens, UniProt P34995).
T1 sequence (P34995 whole entry): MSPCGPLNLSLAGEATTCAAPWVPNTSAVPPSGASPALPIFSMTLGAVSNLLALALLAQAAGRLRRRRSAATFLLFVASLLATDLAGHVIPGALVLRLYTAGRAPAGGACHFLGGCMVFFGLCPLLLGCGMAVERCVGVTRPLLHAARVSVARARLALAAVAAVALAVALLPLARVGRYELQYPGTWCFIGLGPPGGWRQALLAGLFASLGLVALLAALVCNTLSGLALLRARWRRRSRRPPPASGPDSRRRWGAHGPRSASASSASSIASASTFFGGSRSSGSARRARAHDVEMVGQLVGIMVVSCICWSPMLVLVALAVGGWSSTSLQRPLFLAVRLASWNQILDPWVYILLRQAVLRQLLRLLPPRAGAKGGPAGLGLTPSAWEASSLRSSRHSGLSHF
Description: Displacement of [3H]PGE2 from human recombinant EP1 receptor expressed in CHO cell membrane. In kind it is cell membranes. Summed up:
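Radioligand binding using [3H]-PGE2 on membranes of CHO cells expressing recombinant human EP1 receptor; affinity expressed as pIC50. Values are means of at least three experiments.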

Test [2] addresses T1, Prostaglandin E2 receptor EP1 subtype. Description: Antagonist activity at human recombinant EP1 receptor expressed in CHO cells assessed as inhibition of PGE2-induced calcium mobilization by FLIPR. It counts as functional, cell-based. The procedure, abridged: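 Functional antagonism in CHO cells expressing recombinant human EP1 receptor; blockade of PGE2-driven intracellular Ca2+ mobilization read by FLIPR, reported as pKi. Values are means of at least three experiments, with some from two.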
Background: Calcium flux is commonly read through the fluorescence of an indicator in the cells.

The structures appear in SMILES notation. Some results are limits rather than exact numbers.

The term IC50 denotes the concentration needed to halve the response being measured. By Ki is commonly meant the equilibrium dissociation constant of an inhibitor or competing ligand from its target. As for `COc1ccc(Cc2nnc(CN(c3cccc(Cl)c3Cl)S(=O)(=O)c3ccc(Cl)cc3)o2)cc1`, the concentration for half-maximal inhibition (IC50) in test [1] (read-out: Log IC50 (converted)) is 20 nM. In test [2], the Ki is 63.1 nM.

As to `CCc1ccccc1N(Cc1nnc(COc2ccc(OC)cc2)o1)S(=O)(=O)c1ccc(C)cc1`, in test [1] (read-out: Log IC50 (converted)), the IC50 was 25.1 nM. Moreover, the inhibitory constant (Ki) in test [2] is 126 nM.

`CCOc1ccc(Cc2nnc(CN(c3cccc(Cl)c3C)S(=O)(=O)c3ccc(C)cc3)o2)cc1`: the 50% inhibitory concentration (IC50) in test [1] (read-out: Log IC50 (converted)) is 3.98 nM. For the same compound, in test [2], the Ki is 50.1 nM.

On to `COc1ccc(Nc2nnc(CN(c3cccc(Cl)c3C)S(=O)(=O)c3ccc(C)cc3)o2)cc1`, for which the IC50 in test [1] (read-out: Log IC50 (converted)) is 31.6 nM. For the same compound, the Ki in test [2] was 79.4 nM.

For `Cc1ccc(S(=O)(=O)N(Cc2nnc(Cc3ccccc3F)o2)c2cccc(Cl)c2C)cc1`, the half-inhibitory concentration (IC50) in test [1] (read-out: Log IC50 (converted)) was 501 nM. Also, the Ki in test [2] was 631 nM.

Turning to `COc1ccc(Cc2nnc(CN(c3cccc(Cl)c3Cl)S(=O)(=O)c3ccc(C)cc3)o2)cc1`, the half-inhibitory concentration (IC50) in test [1] (read-out: Log IC50 (converted)) was 7.94 nM. Also, the inhibitory constant (Ki) in test [2] was 39.8 nM.

`Cc1ccc(S(=O)(=O)N(Cc2nnc(Cc3ccc(C(F)(F)F)cc3)o2)c2cccc(Cl)c2C)cc1`: the half-inhibitory concentration (IC50) in test [1] (read-out: Log IC50 (converted)) is 50.1 nM. Besides, in test [2], the inhibitory constant (Ki) was 158 nM.

On to `CCc1ccccc1N(Cc1nnc(Cc2ccc(Cl)cc2)o1)S(=O)(=O)c1ccc(C)cc1`, for which the IC50 in test [1] (read-out: Log IC50 (converted)) is 398 nM. For the same compound, the Ki in test [2] is 316 nM.

For `COc1ccc(NCc2nnc(CN(c3cccc(Cl)c3C)S(=O)(=O)c3ccc(C)cc3)o2)cc1`, in test [1] (read-out: Log IC50 (converted)), the concentration for half-maximal inhibition (IC50) is 20 nM. For the same compound, the Ki in test [2] is 79.4 nM.

For the compound `Cc1ccc(S(=O)(=O)N(Cc2nnc(Cc3c(Cl)cccc3Cl)o2)c2cccc(Cl)c2C)cc1`, the IC50 in test [1] (read-out: Log IC50 (converted)) is 63.1 nM. In addition, the Ki in test [2] was 501 nM.

Regarding `COc1ccc(Cc2nnc(CN(c3cccc(C(F)(F)F)c3C)S(=O)(=O)c3ccc(C)cc3)o2)cc1`, the concentration for half-maximal inhibition (IC50) in test [1] (read-out: Log IC50 (converted)) was 63.1 nM. For the same compound, in test [2], the Ki is 398 nM.

On to `CCc1ccccc1N(CC(=O)NCc1ccc(OC)cc1)S(=O)(=O)c1ccc(C)cc1`, for which the IC50 in test [1] (read-out: IC50) came to 25 nM.

Consider `CCc1ccccc1N(Cc1nnc(CNc2ccc(OC)cc2)o1)S(=O)(=O)c1ccc(C)cc1`, for which, in test [1] (read-out: Log IC50 (converted)), the IC50 is 501 nM. Moreover, the Ki in test [2] is 794 nM.

As to `CCc1ccccc1N(Cc1nnc(Cc2ccc(OC)cc2)o1)S(=O)(=O)c1ccc(C)cc1`, the IC50 in test [1] (read-out: IC50) came to 126 nM. In addition, in test [2], the inhibition constant (Ki) was 631 nM.

Regarding `Cc1ccc(S(=O)(=O)N(Cc2nnc(Cc3ccccc3Cl)o2)c2cccc(Cl)c2C)cc1`, the IC50 in test [1] (read-out: Log IC50 (converted)) was 79.4 nM. The inhibitory constant (Ki) in test [2] was 398 nM.

As for `CCc1ccccc1N(Cc1nnc(Cc2ccccc2)o1)S(=O)(=O)c1ccc(C)cc1`, the concentration for half-maximal inhibition (IC50) in test [1] (read-out: Log IC50 (converted)) was 1000 nM. Further, the inhibitory constant (Ki) in test [2] was 398 nM.

Regarding `Cc1ccc(S(=O)(=O)N(Cc2nnc(Cc3cccc(F)c3)o2)c2cccc(Cl)c2C)cc1`, the half-inhibitory concentration (IC50) in test [1] (read-out: Log IC50 (converted)) is 316 nM. For the same compound, the inhibition constant Ki in test [2] was 501 nM.

Take `Cc1ccc(S(=O)(=O)N(Cc2nnc(Cc3cccc(Cl)c3)o2)c2cccc(Cl)c2C)cc1`: in test [1] (read-out: Log IC50 (converted)), the IC50 is 158 nM. In addition, the inhibition constant (Ki) in test [2] is 2000 nM.

Take `Cc1ccc(S(=O)(=O)N(Cc2nnc(Cc3ccc(N(C)C)cc3)o2)c2cccc(Cl)c2C)cc1`: in test [1] (read-out: Log IC50 (converted)), the IC50 is 12.6 nM. Also, the inhibition constant (Ki) in test [2] was 20 nM.

Take `Cc1ccc(S(=O)(=O)N(CC(=O)NCCc2ccc(Cl)cc2)c2ccccc2C)cc1`: the half-maximal inhibitory concentration (IC50) in test [1] (read-out: Log IC50 (converted)) was 251 nM.

`CCOc1ccc(Cc2nnc(CN(c3cccc(Cl)c3Cl)S(=O)(=O)c3ccc(C)cc3)o2)cc1`: the IC50 in test [1] (read-out: Log IC50 (converted)) is 6.31 nM. In addition, the Ki in test [2] is 31.6 nM.

Consider `CCOc1ccc(Cc2nnc(CN(c3ccccc3CC)S(=O)(=O)c3ccc(C)cc3)o2)cc1`, for which the half-inhibitory concentration (IC50) in test [1] (read-out: Log IC50 (converted)) is 126 nM. Further, in test [2], the Ki is 39.8 nM.

Consider `COc1ccc(Nc2nnc(CN(c3cccc(Cl)c3Cl)S(=O)(=O)c3ccc(C(F)(F)F)cc3)o2)cc1`, for which the IC50 in test [1] (read-out: Log IC50 (converted)) was 7.94 nM. The Ki in test [2] was 63.1 nM.

Consider `CCc1ccccc1N(Cc1nnc(Oc2ccc(OC)cc2)o1)S(=O)(=O)c1ccc(C)cc1`, for which, in test [1] (read-out: Log IC50 (converted)), the half-maximal inhibitory concentration (IC50) is above 1000 nM. The inhibition constant Ki in test [2] is 100 nM.

For `CCc1ccccc1N(CC(=O)NCCc1ccc(OC)c(OC)c1)S(=O)(=O)c1ccc(C)cc1`, the 50% inhibitory concentration (IC50) in test [1] (read-out: Log IC50 (converted)) is 7.94 nM.

With `CCc1ccccc1N(CC(=O)OCc1ccc(OC)cc1)S(=O)(=O)c1ccc(C)cc1`, in test [1] (read-out: IC50), the IC50 came out at 63 nM.

Take `COc1ccc(Nc2nnc(CN(c3cccc(Cl)c3Cl)S(=O)(=O)c3ccc(C)cc3)o2)cc1`: in test [1] (read-out: Log IC50 (converted)), the IC50 was 39.8 nM. In test [2], the Ki is 50.1 nM.

Consider `CCOc1ccc(Cc2nnc(CN(c3cccc(Cl)c3Cl)S(=O)(=O)c3ccc(C(F)(F)F)cc3)o2)cc1`, for which the half-maximal inhibitory concentration (IC50) in test [1] (read-out: Log IC50 (converted)) was 2.51 nM. Further, in test [2], the Ki was 6.31 nM.

In the case of `COc1ccc(Cc2nnc(CN(c3cccc(Cl)c3C)S(=O)(=O)c3ccc(C)cc3)o2)cc1`, the concentration for half-maximal inhibition (IC50) in test [1] (read-out: Log IC50 (converted)) is 6.31 nM. The Ki in test [2] was 39.8 nM.

Turning to `Cc1ccc(S(=O)(=O)N(Cc2nnc(Cc3ccc(Cl)cc3Cl)o2)c2cccc(Cl)c2C)cc1`, the IC50 in test [1] (read-out: Log IC50 (converted)) is 63.1 nM. Also, in test [2], the Ki was 1000 nM.

Consider `Cc1ccc(S(=O)(=O)N(Cc2nnc(Cc3ccc(F)cc3)o2)c2cccc(Cl)c2C)cc1`, for which the half-maximal inhibitory concentration (IC50) in test [1] (read-out: Log IC50 (converted)) is 200 nM. The Ki in test [2] was 501 nM.
